These results are taken from ChEMBL document CHEMBL1817556, “Substituted lactam and cyclic azahemiacetals modulate Pseudomonas aeruginosa quorum sensing” (Bioorg Med Chem, 2011).

pIC50: −log10 of the molar value.

The target in experiment [1] is 3-(3-hydroxydecanoyloxy)decanoate synthase (Pseudomonas aeruginosa (strain ATCC 15692 / PAO1 / 1C / PRS 101 / LMG12228)) (UniProt Q51559). The experiment can be described thus: Modulation of Pseudomonas aeruginosa lacZ-fused rhlA expressed in Escherichia coli DH5alpha co-expressing Ptac-rhlR assessed as C4-AHL-induced effect at 0.40 mM after 4 hrs by beta-galactosidase assay relative to control. The method, boiled down:
(§1)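 rhl reporter: E. coli DH5α carrying pECP61.5 (Ptac-rhlR, PrhlA-lacZ) was grown overnight in LB with ampicillin (100 μg/ml) only, then diluted to OD600 0.150. It was induced with 1 mM IPTG, and 2 μM C4-HSL plus compound or DMSO were added at OD600 1.0. Cultures were shaken 4 h at 37 °C. β-Galactosidase activity was read in Miller units as % of the solvent sample. Triplicates per biological replicate, at least two repeats; paired two-tailed t-test.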

The target of experiment [2] is T1, Acyl-homoserine-lactone synthase (Pseudomonas aeruginosa (strain ATCC 15692 / PAO1 / 1C / PRS 101 / LMG12228)) (UniProt P33883).
T1 sequence (whole entry): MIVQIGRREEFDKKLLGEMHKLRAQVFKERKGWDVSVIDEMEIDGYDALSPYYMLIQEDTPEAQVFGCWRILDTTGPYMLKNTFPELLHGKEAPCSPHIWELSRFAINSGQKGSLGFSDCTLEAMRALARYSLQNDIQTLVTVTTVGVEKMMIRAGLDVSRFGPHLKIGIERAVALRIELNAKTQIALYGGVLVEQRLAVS
The experiment can be described thus: Modulation of Pseudomonas aeruginosa lacZ-fused lasI expressed in Escherichia coli DH5alpha co-expressing pBAD-lasR assessed as 3-oxo-C12-AHL-induced effect at 0.40 mM after 3 hrs by beta-galactosidase assay relative to control. In short, it runs like this:
(§2)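 E. coli DH5α carrying pSC11 (PlasI-lacZ translational fusion) and pJN105L (PBAD-lasR) was grown overnight in LB with ampicillin (100 μg/ml) and gentamicin (15 μg/ml), then diluted to OD600 0.150. Arabinose (0.2% w/v), 3-oxo-C12-AHL (2 μM) and test compound or DMSO were added. Cultures were shaken 3 h at 37 °C. β-Galactosidase activity was read in Miller units and expressed as % of the solvent sample. Triplicates per biological replicate, repeated at least twice; paired two-tailed t-test.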

Experiment [3] addresses 3-(3-hydroxydecanoyloxy)decanoate synthase (Pseudomonas aeruginosa (strain ATCC 15692 / PAO1 / 1C / PRS 101 / LMG12228)) (UniProt Q51559). The experiment can be described thus: Modulation of Pseudomonas aeruginosa lacZ-fused rhlA expressed in Escherichia coli DH5alpha co-expressing Ptac-rhlR assessed as C4-AHL-induced effect at 0.20 mM after 4 hrs by beta-galactosidase assay relative to control. In short, it runs like this: as §1

In experiment [4] the target is T1, Acyl-homoserine-lactone synthase (Pseudomonas aeruginosa (strain ATCC 15692 / PAO1 / 1C / PRS 101 / LMG12228)). The experiment can be described thus: Modulation of Pseudomonas aeruginosa lacZ-fused lasI expressed in Escherichia coli DH5alpha co-expressing pBAD-lasR assessed as 3-oxo-C12-AHL-induced effect at 0.20 mM after 3 hrs by beta-galactosidase assay relative to control. The method, boiled down: as §2

The target is the same in experiment [5]. The experiment can be described thus: Modulation of Pseudomonas aeruginosa lacZ-fused lasI expressed in Escherichia coli DH5alpha co-expressing pBAD-lasR assessed as 3-oxo-C12-AHL-induced effect at 0.60 mM after 3 hrs by beta-galactosidase assay relative to control. In short, it runs like this:
as §2

Experiment [6] deals with 3-(3-hydroxydecanoyloxy)decanoate synthase (Pseudomonas aeruginosa (strain ATCC 15692 / PAO1 / 1C / PRS 101 / LMG12228)) (UniProt Q51559). Nature of the experiment: Modulation of Pseudomonas aeruginosa lacZ-fused rhlA expressed in Escherichia coli DH5alpha co-expressing Ptac-rhlR assessed as C4-AHL-induced effect at 0.60 mM after 4 hrs by beta-galactosidase assay relative to control. In short, it runs like this: (§3)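 E. coli DH5α carrying pECP61.5 (Ptac-rhlR, PrhlA-lacZ), grown overnight in LB with ampicillin 100 μg/ml and diluted to OD600 0.150. At OD600 1.0, 1 mM IPTG, 2 μM C4-HSL and compound or DMSO were added. Cultures were shaken 4 h at 37 °C, then β-galactosidase was read in Miller units. Activity is % of solvent sample, from triplicates per biological replicate, with at least two repeats.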

The target in experiment [7] is T1, Acyl-homoserine-lactone synthase (Pseudomonas aeruginosa (strain ATCC 15692 / PAO1 / 1C / PRS 101 / LMG12228)). The experiment can be described thus: Modulation of Pseudomonas aeruginosa lacZ-fused lasI expressed in Escherichia coli DH5alpha co-expressing pBAD-lasR assessed as 3-oxo-C12-AHL-induced effect at 0.80 mM after 3 hrs by beta-galactosidase assay relative to control. In short, it runs like this: as §2

The target in experiment [8] is 3-(3-hydroxydecanoyloxy)decanoate synthase (Pseudomonas aeruginosa (strain ATCC 15692 / PAO1 / 1C / PRS 101 / LMG12228)) (UniProt Q51559). Nature of the experiment: Modulation of Pseudomonas aeruginosa lacZ-fused rhlA expressed in Escherichia coli DH5alpha co-expressing Ptac-rhlR assessed as C4-AHL-induced effect at 0.80 mM after 4 hrs by beta-galactosidase assay relative to control. In short, it runs like this:
as §3

Experiment [9] has as its target T2, Transcriptional activator protein LasR (Pseudomonas aeruginosa (strain ATCC 15692 / PAO1 / 1C / PRS 101 / LMG12228), UniProt P25084).
T2 sequence (P25084 whole entry): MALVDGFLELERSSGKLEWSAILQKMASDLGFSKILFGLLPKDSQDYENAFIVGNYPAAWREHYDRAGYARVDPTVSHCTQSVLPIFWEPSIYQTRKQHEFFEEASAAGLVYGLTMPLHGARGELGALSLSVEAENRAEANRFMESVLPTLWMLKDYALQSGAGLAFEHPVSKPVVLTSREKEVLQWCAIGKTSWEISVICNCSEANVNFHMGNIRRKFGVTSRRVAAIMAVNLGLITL
Nature of the experiment: Inhibition of Pseudomonas aeruginosa LasR.

Experiment [10] concerns the target 3-(3-hydroxydecanoyloxy)decanoate synthase (Pseudomonas aeruginosa (strain ATCC 15692 / PAO1 / 1C / PRS 101 / LMG12228)) (UniProt Q51559). Nature of the experiment: Modulation of Pseudomonas aeruginosa lacZ-fused rhlA expressed in Escherichia coli DH5alpha co-expressing Ptac-rhlR assessed as C4-AHL-induced effect at 0.33 mM after 4 hrs by beta-galactosidase assay relative to control. The method, boiled down:
as §1

Experiment [11] has the same target. The experiment can be described thus: Modulation of Pseudomonas aeruginosa lacZ-fused rhlA expressed in Escherichia coli DH5alpha co-expressing Ptac-rhlR assessed as C4-AHL-induced effect at 0.66 mM after 4 hrs by beta-galactosidase assay relative to control. The method, boiled down: as §3
Experiment [12] has the same target. Nature of the experiment: Modulation of Pseudomonas aeruginosa lacZ-fused rhlA expressed in Escherichia coli DH5alpha co-expressing Ptac-rhlR assessed as C4-AHL-induced effect at 0.17 mM after 4 hrs by beta-galactosidase assay relative to control. The method, boiled down: as §1
Experiment [13] addresses T1, Acyl-homoserine-lactone synthase (Pseudomonas aeruginosa (strain ATCC 15692 / PAO1 / 1C / PRS 101 / LMG12228)). Nature of the experiment: Modulation of Pseudomonas aeruginosa lacZ-fused lasI expressed in Escherichia coli DH5alpha co-expressing pBAD-lasR assessed as 3-oxo-C12-AHL-induced effect at 0.50 mM after 3 hrs by beta-galactosidase assay relative to control. In short, it runs like this:
as §2

Experiment [14] has the same target. Nature of the experiment: Modulation of Pseudomonas aeruginosa lacZ-fused lasI expressed in Escherichia coli DH5alpha co-expressing pBAD-lasR assessed as 3-oxo-C12-AHL-induced effect at 0.17 mM after 3 hrs by beta-galactosidase assay relative to control. In short, it runs like this: as §2
The target is the same in experiment [15]. Nature of the experiment: Modulation of Pseudomonas aeruginosa lacZ-fused lasI expressed in Escherichia coli DH5alpha co-expressing pBAD-lasR assessed as 3-oxo-C12-AHL-induced effect at 0.33 mM after 3 hrs by beta-galactosidase assay relative to control. The method, boiled down: as §2
Experiment [16] has as its target 3-(3-hydroxydecanoyloxy)decanoate synthase (Pseudomonas aeruginosa (strain ATCC 15692 / PAO1 / 1C / PRS 101 / LMG12228)) (UniProt Q51559). Nature of the experiment: Modulation of Pseudomonas aeruginosa lacZ-fused rhlA expressed in Escherichia coli DH5alpha co-expressing Ptac-rhlR assessed as C4-AHL-induced effect at 0.50 mM after 4 hrs by beta-galactosidase assay relative to control. The method, boiled down:
as §1

Experiment [17] addresses T1, Acyl-homoserine-lactone synthase (Pseudomonas aeruginosa (strain ATCC 15692 / PAO1 / 1C / PRS 101 / LMG12228)). Nature of the experiment: Modulation of Pseudomonas aeruginosa lacZ-fused lasI expressed in Escherichia coli DH5alpha co-expressing pBAD-lasR assessed as 3-oxo-C12-AHL-induced effect at 0.66 mM after 3 hrs by beta-galactosidase assay relative to control. The method, boiled down: as §2

For experiment [18] the target is unchanged. The experiment can be described thus: Modulation of Pseudomonas aeruginosa lacZ-fused lasI expressed in Escherichia coli DH5alpha co-expressing pBAD-lasR assessed as 3-oxo-C12-AHL-induced effect at 0.23 mM after 3 hrs by beta-galactosidase assay relative to control. The method, boiled down: as §2
The target is the same in experiment [19]. Nature of the experiment: Modulation of Pseudomonas aeruginosa lacZ-fused lasI expressed in Escherichia coli DH5alpha co-expressing pBAD-lasR assessed as 3-oxo-C12-AHL-induced effect at 0.47 mM after 3 hrs by beta-galactosidase assay relative to control. The method, boiled down: as §2
Experiment [20] has the same target. The experiment can be described thus: Modulation of Pseudomonas aeruginosa lacZ-fused lasI expressed in Escherichia coli DH5alpha co-expressing pBAD-lasR assessed as 3-oxo-C12-AHL-induced effect at 0.70 mM after 3 hrs by beta-galactosidase assay relative to control. In short, it runs like this: as §2
The target in experiment [21] is 3-(3-hydroxydecanoyloxy)decanoate synthase (Pseudomonas aeruginosa (strain ATCC 15692 / PAO1 / 1C / PRS 101 / LMG12228)) (UniProt Q51559). The experiment can be described thus: Modulation of Pseudomonas aeruginosa lacZ-fused rhlA expressed in Escherichia coli DH5alpha co-expressing Ptac-rhlR assessed as C4-AHL-induced effect at 0.93 mM after 4 hrs by beta-galactosidase assay relative to control. The method, boiled down: as §3

Experiment [22] shares this target. The experiment can be described thus: Modulation of Pseudomonas aeruginosa lacZ-fused rhlA expressed in Escherichia coli DH5alpha co-expressing Ptac-rhlR assessed as C4-AHL-induced effect at 0.70 mM after 4 hrs by beta-galactosidase assay relative to control. In short, it runs like this: as §3
Experiment [23] has the same target. Nature of the experiment: Modulation of Pseudomonas aeruginosa lacZ-fused rhlA expressed in Escherichia coli DH5alpha co-expressing Ptac-rhlR assessed as C4-AHL-induced effect at 0.47 mM after 4 hrs by beta-galactosidase assay relative to control. The method, boiled down:
as §1

The target is the same in experiment [24]. The experiment can be described thus: Modulation of Pseudomonas aeruginosa lacZ-fused rhlA expressed in Escherichia coli DH5alpha co-expressing Ptac-rhlR assessed as C4-AHL-induced effect at 0.23 mM after 4 hrs by beta-galactosidase assay relative to control. In short, it runs like this:
as §1

Experiment [25] concerns the target T1, Acyl-homoserine-lactone synthase (Pseudomonas aeruginosa (strain ATCC 15692 / PAO1 / 1C / PRS 101 / LMG12228)). Nature of the experiment: Modulation of Pseudomonas aeruginosa lacZ-fused lasI expressed in Escherichia coli DH5alpha co-expressing pBAD-lasR assessed as 3-oxo-C12-AHL-induced effect at 0.93 mM after 3 hrs by beta-galactosidase assay relative to control. In short, it runs like this:
as §2

On to `CCCCCCSC[C@H]1NC(O)[C@H](O)[C@@H]1O` (mixture of isomers), for which the Activity in [1] stood at 105%; in experiment [2], 68%; in [3], 94%; in [4], 84%; in experiment [5], 51%; in experiment [6], 109%. Moreover, the Activity in [7] came out at 42%; in experiment [8], 116%.

By pIC50 is commonly meant the negative decadic logarithm of the IC50, by convention in mol/L. Read a high pIC50 as a low IC50. As to `CCCCCCCCCCCC(=O)N[C@H]1CCOC1=O`, the pIC50 in experiment [9] was 7.40.

As for `CCCCCCCCCCCCSC[C@@H]1CCC(O)N1` (mixture of isomers), the Activity was found to be 93% in [10]; 96% in experiment [11]; 98% in experiment [12]; 45% in [13]; 72% in [14]; 56% in experiment [15]. In addition, the Activity in experiment [16] stood at 91%; in experiment [17] it was 34%.

`CCCCCCCCCC(=O)CC(=O)NC1CCCCC1=O` (stereo unspecified) gave a pIC50 in experiment [9] of 5.00.

With `CCCCCCSC[C@@H]1CCC(=O)N1`, the Activity in experiment [18] came out at 106%; in experiment [19], 87%; in experiment [20], 74%; in experiment [21], 145%; in experiment [22], 130%; in experiment [23], 126%. The Activity in [24] was 126%; in [25], 61%.
